# Measured values reported in ChEMBL document CHEMBL1132437, “Synthesis and antimicrobial activity of 4H-4-oxoquinolizine derivatives: consequences of structural modification at the C-8 position” (1999).
# Experiments:
# Staphylococcus aureus [1] = assay: In vitro antibacterial activity against gram-positive Staphylococcus aureus 1775; format: functional
# Procedure, shortened: (§1)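 Agar dilution MIC determination following the National Committee for Clinical Laboratory Standards recommendations.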
# Escherichia coli [2] = assay: In vitro antibacterial activity against gram negative Escherichia coli KNK 437; format: functional; procedure, shortened: as §1
# Enterococcus faecium = assay: In vitro antibacterial activity against gram-positive Enterococcus faecium ATCC 8043; format: functional; procedure, shortened: as §1
# Burkholderia cepacia [3] = assay: In vitro antibacterial activity against gram negative P. cepacia 2961
# Staphylococcus aureus [4] = assay: In vitro antibacterial activity against gram-positive Staphylococcus aureus NCTC 10649M; format: functional; details: Staphylococcus aureus, NCTC 10649; read-out: MIC; procedure, shortened: as §1
# Pseudomonas aeruginosa [5] = assay: In vitro antibacterial activity against gram negative P. aeruginosa DPHP 5263; format: functional; details: Pseudomonas aeruginosa, DPHP 5263; read-out: MIC; procedure, shortened: as §1
# Burkholderia cepacia [6] = assay: In vitro antibacterial activity against Pseudomonas cepacia 2961 a ciprofloxacin resistant strain; format: functional
# Procedure, shortened: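 MIC by agar dilution following National Committee for Clinical Laboratory Standards recommendations. P. cepacia 2961 is a ciprofloxacin-resistant strain; S. pyogenes 930 is erythromycin-resistant.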
# Escherichia coli [7] = assay: In vivo efficacy against Escherichia coli JUHL in mouse protection test after subcutaneous administration; format: functional
# Procedure, shortened: (§2)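 Mouse protection model: mice infected intravenously with 100-fold LD50 of the organism. Compound given by subcutaneous injection or oral gavage at 1 and 5 h after infection, over a dose range. Deaths tracked for 7 days post-inoculation. ED50 is the dose giving 50% survival of treated mice over the trial.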
# Streptococcus pyogenes = assay: In vitro antibacterial activity against gram positive Streptococcus pyogenes 930; format: functional; details: Streptococcus pyogenes; read-out: MIC; procedure, shortened: as §1
# Mus musculus [8] = assay: IIn vivo efficacy against Escherichia coli JUHL in mouse protection test after by oral gavage; format: functional; procedure, shortened: as §2
# Staphylococcus aureus [9] = assay: In vivo efficacy against Staphylococcus aureus NCTC 10649M in mouse; format: functional; details: Staphylococcus aureus; read-out: ED50; procedure, shortened: as §2
# Burkholderia cepacia [10] = assay: In vitro antibacterial activity against gram negative Pseudomonas cepacia 2961; format: functional; procedure, shortened: as §1
# Pseudomonas aeruginosa [11] = assay: In vitro antibacterial activity against Gram-negative Pseudomonas aeruginosa 5007; format: functional; details: Pseudomonas aeruginosa; read-out: MIC; procedure, shortened: as §1
# Mus musculus [12] = assay: IIn vivo efficacy against Streptococcus pneumoniae ATCC 6303 in mouse protection test after administration by oral gavage; format: functional; procedure, shortened: as §2
# Pseudomonas aeruginosa [13] = assay: In vivo efficacy against Pseudomonas aeruginosa 5007 in mouse protection test after subcutaneous administration; format: functional; procedure, shortened: as §2
# Streptococcus pneumoniae = assay: In vivo efficacy against Streptococcus pneumoniae ATCC 6303 in mouse protection test after s.c. administration.; format: functional; procedure, shortened: as §2
# Mus musculus [14] = assay: InIn vivo efficacy against Escherichia coli JUHL in mouse protection test after administration by oral gavage; format: functional; procedure, shortened: as §2
# Staphylococcus aureus [15] = assay: In vivo efficacy against Staphylococcus aureus NCTC 10649M in mouse protection test after p.o. administration.; format: functional; procedure, shortened: as §2
# Pseudomonas aeruginosa [16] = assay: In vivo efficacy against Pseudomonas aeruginosa 5007 in mouse protection test after administration by oral gavage; format: functional; procedure, shortened: as §2
# Mus musculus [17] = assay: In vivo efficacy against Staphylococcus aureus NCTC 10649M in mouse protection test after subcutaneous administration.; format: functional; details: sc; procedure, shortened: as §2
# Mus musculus [18] = assay: In vivo efficacy against Staphylococcus aureus NCTC 10649M in mouse protection test after sub cutaneous administration; format: functional; procedure, shortened: as §2
# Mus musculus [19] = assay: In vivo efficacy against Streptococcus pneumoniae ATCC 6303 in mouse protection test […].; format: functional; procedure, shortened: as §2
# Escherichia coli [20] = assay: In vivo efficacy against Escherichia coli JUHL in mouse protection test after p.o. administration.; format: functional; procedure, shortened: as §2
# Mus musculus [21] = assay: In vivo efficacy against Staphylococcus aureus NCTC 10649M in mouse protection test after administration by subcutaneous administration; format: functional; details: sc; procedure, shortened: as §2
# Staphylococcus aureus [22] = assay: In vitro antibacterial activity against gram-positive Staphylococcus aureus NCTC 10649M
# Mus musculus [23] = assay: IIn vivo efficacy against Escherichia coli JUHL in mouse protection test after administration by oral gavage.; format: functional; procedure, shortened: as §2
# Mus musculus [24] = assay: In vivo efficacy against Streptococcus pneumoniae ATCC 6303 after administration by oral gavage; format: functional; procedure, shortened: as §2
# Mus musculus [25] = assay: In vivo efficacy against Streptococcus pneumoniae ATCC 6303 after subcutaneous administration; format: functional; details: sc; procedure, shortened: as §2
# Mus musculus [26] = assay: In vivo efficacy against Pseudomonas aeruginosa 5007 in mouse protection test […]; format: functional; procedure, shortened: as §2
# [27] = Staphylococcus aureus, read-out: MIC
# [28] = Escherichia coli, read-out: MIC
# [29] = Enterococcus faecium, ATCC 8043, read-out: MIC
# [30] = Escherichia coli, sc, read-out: ED50
# [31] = Burkholderia cepacia, read-out: MIC
# [32] = Pseudomonas aeruginosa, sc, read-out: ED50
# [33] = Staphylococcus aureus, po, read-out: ED50
# [34] = Pseudomonas aeruginosa, po, read-out: ED50
Structure (SMILES),MIC (Staphylococcus aureus [1]; [27]) [µg/mL],MIC (Escherichia coli [2]; [28]) [µg/mL],MIC (Enterococcus faecium; [29]) [µg/mL],MIC (Staphylococcus aureus [4]) [µg/mL],MIC (Pseudomonas aeruginosa [5]) [µg/mL],MIC (Burkholderia cepacia [10]; [31]) [µg/mL],ED50 (Escherichia coli [7]; [30]) [mg/kg],ED50 (Staphylococcus aureus [9]) [mg/kg],ED50 (Pseudomonas aeruginosa [13]; [32]) [mg/kg],ED50 (Staphylococcus aureus [15]; [33]) [mg/kg],ED50 (Pseudomonas aeruginosa [16]; [34]) [mg/kg],ED50 (Escherichia coli [7]) [mg/kg],also measured
Cc1c(N2CCC3(CCCC3N)C2)c(F)cn2c(=O)c(C(=O)O)cc(C3CC3)c12 (centres undefined),0.78,0.2,0.1,0.05,6.2,,,,,,,,MIC (Burkholderia cepacia [3]): 0.78 µg/mL; MIC (Burkholderia cepacia [6]): 3.1 µg/mL
"Cc1c(N2CC[C@H](C)C(N)C2)c(F)cn2c(=O)c(C(=O)O)cc(C3CC3)c12 (single isomer, unassigned)",,,,,,,,,> 32,,> 50,2,ED50 (Streptococcus pneumoniae): 8 mg/kg; ED50 (Mus musculus [18]): 1.2 mg/kg; ED50 (Mus musculus [19]): 5.2 mg/kg; ED50 (Staphylococcus aureus [15]): 6.3 mg/kg; ED50 (Escherichia coli [20]): 12.5 mg/kg
Cc1c(N2C[C@@H]3CCN[C@@H]3C2)c(F)cn2c(=O)c(C(=O)O)cc(C3CC3)c12 (stereo in doubt),,,,,,,,,,1.5,,0.5,"ED50 (Pseudomonas aeruginosa [13]): 5 mg/kg; ED50 (Mus musculus [21]): 0.6 mg/kg; MIC (Staphylococcus aureus [1]): 3.1 µg/mL; MIC (Escherichia coli [2]): 0.1 µg/mL; MIC (Enterococcus faecium): 0.1 µg/mL; ED50 (Pseudomonas aeruginosa [16]): 17.9 mg/kg; MIC (Burkholderia cepacia [10]): 0.78 µg/mL; ED50 (Escherichia coli [20]; Escherichia coli, po, read-out: ED50): 1.1 mg/kg; MIC (Staphylococcus aureus [22]): 0.05 µg/mL"
Cc1c(N2CC[C@H](N)C2)c(F)cn2c(=O)c(C(=O)O)cc(C3CC3)c12 (stereo in doubt; 3i) [ABT-719],0.78,0.02,0.02,0.02,,0.39,0.3,0.8,0.5,3,,,ED50 (Mus musculus [23]): 8.3 mg/kg; ED50 (Mus musculus [24]): 10 mg/kg; ED50 (Mus musculus [25]): 2.6 mg/kg; ED50 (Mus musculus [26]): 2.9 mg/kg

# More lines, main results first:
MIC (Staphylococcus aureus [1]; [27]) [µg/mL],MIC (Escherichia coli [2]; [28]) [µg/mL],MIC (Enterococcus faecium; [29]) [µg/mL],MIC (Staphylococcus aureus [4]) [µg/mL],MIC (Pseudomonas aeruginosa [5]) [µg/mL],MIC (Burkholderia cepacia [10]; [31]) [µg/mL],Structure (SMILES),ED50 (Escherichia coli [7]; [30]) [mg/kg],ED50 (Staphylococcus aureus [9]) [mg/kg],ED50 (Pseudomonas aeruginosa [13]; [32]) [mg/kg],ED50 (Staphylococcus aureus [15]; [33]) [mg/kg],ED50 (Pseudomonas aeruginosa [16]; [34]) [mg/kg],ED50 (Escherichia coli [7]) [mg/kg],also measured
0.39,0.1,0.1,0.02,6.1,1.56,CN[C@@H]1CN(c2c(F)cn3c(=O)c(C(=O)O)cc(C4CC4)c3c2C)C[C@@H]1C,0.5,1.3,,,,,MIC (Streptococcus pyogenes): 0.1 µg/mL; ED50 (Mus musculus [8]): 2.7 mg/kg; MIC (Pseudomonas aeruginosa [11]): 0.39 µg/mL
6.2,0.39,0.2,0.1,0.62,0.78,Cc1c(N2C[C@H]3CCN[C@H]3C2)c(F)cn2c(=O)c(C(=O)O)cc(C3CC3)c12,0.8,,18,5,> 50,,"ED50 (Mus musculus [12]): 11.2 mg/kg; ED50 (Streptococcus pneumoniae; Streptococcus pneumoniae, sc, read-out: ED50): 2.3 mg/kg; ED50 (Mus musculus [14]): 10 mg/kg; ED50 (Mus musculus [17]): 1.5 mg/kg"
